Dyrk1A ADPGlo = inhibitors of rat Dyrk1A kinase; inhibition, % at 12.5 µM; hit rate 0.43% among 310,000; Q63470; ADP-Glo luminescence, NFATc1 peptide; in the data active = inhibition above about 50%;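 note: plate controls were vehicle with enzyme for no effect and no enzyme for full effect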
GSK3B inh = blocks human GSK3beta kinase activity; P49841; GST-GSK3beta kinase, ADP-Glo luminescence, 60 min; active compounds read low; activity score (negative = inhibition), % at 10 µM; hit rate 0.038% among 300,000;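 active = more than half of replicate wells score below -50%, meaning over 50% inhibition versus plate controls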;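 note: 0% = median DMSO wells and -100% = median GW8510 positive control wells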
Target sequence (P49841 whole entry, looked up): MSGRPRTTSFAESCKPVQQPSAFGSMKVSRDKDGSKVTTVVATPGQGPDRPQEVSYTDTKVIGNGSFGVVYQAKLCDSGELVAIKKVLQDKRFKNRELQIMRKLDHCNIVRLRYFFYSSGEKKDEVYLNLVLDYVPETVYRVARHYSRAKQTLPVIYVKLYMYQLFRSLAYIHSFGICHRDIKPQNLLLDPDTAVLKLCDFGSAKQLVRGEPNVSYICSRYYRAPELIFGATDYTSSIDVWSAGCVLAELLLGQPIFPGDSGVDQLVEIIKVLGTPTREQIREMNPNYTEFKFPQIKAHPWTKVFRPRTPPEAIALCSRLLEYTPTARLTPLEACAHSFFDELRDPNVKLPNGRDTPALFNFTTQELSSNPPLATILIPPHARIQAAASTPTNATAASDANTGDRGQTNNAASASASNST
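Test system: GST-tagged human GSK3beta kinase, cell-free; evaluation: activity score scaled between in-plate DMSO and GW8510 controls; measured by: ADP-Glo luminescence; incubation: 60 min reaction, RT; benchmarks: DMSO and 20 µM GW8510; reagent: peptide substrate plus 25 µM ATP (final); medium: Tris/MgCl2 kinase buffer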
CDK5 inh = CDK5/p35 (human) kinase inhibition; Q00535+Q15078; Recombinant CDK5/p35, ADP-Glo luminescence, 60 min; inhibition, % at 10 µM; hit rate 0.01% among 330,000; AID 488839;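 active = highest replicate inhibition of at least 50% and at least 75% of replicates reaching 50%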;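 note: plate controls were DMSO neutral control for no effect and GW8510 at 10 µM for full effect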
STK33 inh = blocks human STK33 kinase activity; purified STK33, MBP phosphorylation, ADP-Glo luminescence; inhibition, % at 10 µM; hit rate 0.073% among 320,000;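 active = inhibition at or above 25%, using the most active replicate where run in duplicate; inactive = inhibition below 25%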
GSK3 alpha inh = human GSK-3 alpha kinase inhibition; AID 2650; ADP-Glo luminescence, 60 min; P49840; inhibition, % at 10 µM; hit rate 0.1% among 320,000;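 active = more than half of replicates show inhibition above 20%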;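 note: GST-tagged GSK-3 alpha with peptide substrate and 25 µM ATP; 0% = DMSO neutral wells and 100% = GW8510 positive control wells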
Dyrk1A artifact = ADP-Glo luciferase interference, Dyrk1A counter-screen; shares compounds with Dyrk1A ADPGlo; 1,300 tested, under 10 active; AC50, µM (series often up to 12 µM), for the others: top-dose activity change, negative = inhibition; ADP-Glo luciferase artifact assay, no Dyrk1A, luminescence;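 active = fitted half-maximal dose AC50 no more than ten times the top valid tested dose, with luminescence dropping as dose rises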
* = called active by the depositor; · = no result given. This is one part of a sample in which hits are shown more often than they occur.

SMILES	Dyrk1A ADPGlo	GSK3B inh	CDK5 inh	STK33 inh	GSK3 alpha inh	Dyrk1A artifact
Clc1ccccc1-c1nc(/C=N/N2CCOCC2)c2ccccn12	0	3	0	·	·	·
COc1ccc(OC)c(NC(=O)c2ccc(-c3cccs3)cc2)c1	-4	4	0	1	-3	·
CC(=O)n1cc(/C=N/NC(=O)c2sc(C)nc2C)c2ccccc21	2	-2	·	0	8	·
Nc1[nH]nc2nc(-c3ccccc3)[nH]c(=O)c12	-4	3	1	2	9	·
CSCC(=O)Nc1nc(-c2ccc3c(c2)OCCO3)cs1	68*	-3	-1	0	2	8%
Cc1ccc(N2CCN(c3ccc(NC(=O)CCC(=O)O)cc3)CC2)cc1	-2	0	-2	0	0	·
Cc1ccccc1NC1=C/C(=N\S(=O)(=O)c2cccs2)c2ccccc2C1=O	2	-1	2	0	·	·
Cc1cccc(C(=O)c2cn[nH]c2-c2ccccc2O)c1	-1	0	0	1	-2	·
O=C1/C(=C/c2ccc3c(c2)OCO3)Oc2cc(OCC(=O)N3CCC[C@H]3C(=O)O)ccc21	71*	1	0	5	59*	16%
CC1OC(OCC2OC(Oc3c(-c4ccc(O)cc4)oc4cc(O)cc(O)c4c3=O)C(O)C(O)C2O)C(O)C(O)C1O (centres undefined)	53*	-22	1	0	12	8%
COc1c(C)cccc1C(=O)Nc1ccc(N2CCN(C(=O)c3ccccc3C)CC2)cc1	8	4	0	-1	-3	·
Cc1cc(C)n(CCC(=O)N=Nc2c(O)[nH]c3ccccc23)n1	-4	0	-2	-1	8	·
COc1cc(NC(=O)CCc2nc(-c3cccs3)no2)cc(OC)c1OC	-3	-1	0	-1	-1	·
O=C(Nc1cccnc1)c1ccc(Br)s1	10	5	-1	1	0	·
O=C(COC(=O)CN1C(=O)c2ccccc2C1=O)Nc1ccccc1	2	·	0	-1	2	·
Cn1c(C(=O)N2CCN(c3ncccn3)CC2)cc2c(=O)n(C)c3ccccc3c21	15	-1	0	0	·	·
Nc1nc(N)nc(-c2ccc(Cl)c(Cl)c2)n1	84*	·	4	4	13	7%
Cc1ccc2nc(C)cc(Cl)c2c1	-1	1	0	-1	·	·
COc1ccc(NC(=O)N(C)C[C@H]2Oc3ccc(NC(=O)CCN4CCOCC4)cc3C(=O)N([C@H](C)CO)C[C@@H]2C)cc1	56*	·	0	2	-3	9%
CC(=O)Oc1ccc2occ(C(=O)c3ccccc3)c2c1	·	0	·	0	13	·
Cc1ccc(CNC(=O)C2CCN(S(=O)(=O)c3cccc4nonc34)CC2)cc1	-3	5	-1	-1	-2	·
Cc1oc2ccc(O)c(CN3CCOCC3)c2c1C(=O)c1ccc(Cl)cc1	9	1	1	-1	9	·
COc1ccc(-c2cc(=O)oc3cc(OC(=O)C4CCCCC4)c(Cl)cc23)cc1	6	0	-8	0	-3	·
O=c1cc(-c2ccccc2)c2c(O)cc(O)cc2o1	61*	-58*	3	1	72*	6%
Cc1ccc(C)c(NC(=O)C2CCCN2S(=O)(=O)c2ccc3c(c2)n(C)c(=O)c(=O)n3C)c1 (centres undefined)	2	6	0	-3	-1	·
SMILES	Dyrk1A ADPGlo	GSK3B inh	CDK5 inh	STK33 inh	GSK3 alpha inh	Dyrk1A artifact
COc1ccc(CCN(C)CC(O)c2ccccc2)cc1OC (centres undefined)	0	5	1	-1	-4	·
O=C(O)CCC(=O)N1N=C(c2ccco2)CC1c1cccs1 (centres undefined)	3	-26	1	-3	5	·
Cc1cc(O)c(CN(C)C)c2c1C(=O)/C(=C/c1ccco1)O2	10	-12	0	7	19	·
COCCCNc1c2c3c(cccc3[nH]c1=O)C(=O)c1ccccc1-2	65*	·	2	23	40	15%
O=c1c(O)cccc2cc(O)c(O)c(O)c12	82*	0	44	5	24	12%
COc1ccc(/C=C2\SC(N3CCCCC3)=NC2=O)cc1	67*	3	0	2	2	12%
Cc1cccc(NC(=S)NN2CCN(C)CC2)c1	54*	2	1	0	-3	10%
CNC(=O)c1cc2c(s1)-c1ccccc1CC2	53*	-2	1	4	5	10%
Cc1ccc(CCNC(=O)C2CCN(S(=O)(=O)c3cccc4nonc34)CC2)cc1	57*	14	0	-2	-1	11%
O=c1c(O[C@@H]2O[C@H](CO)[C@@H](O)[C@H](O)[C@H]2O)c(-c2ccc(O)c(O)c2)oc2cc(O)cc(O)c12	·	-47	·	·	·	·
Fc1ccccc1/C=N/Nc1ncnc2nc[nH]c12	55*	-36	39	8	65*	5%
Clc1ccc2nc(COc3ccccc3)[nH]c2c1	54*	2	0	10	-1	9%
COc1ccc2nc(-n3c(O)c(C4=c5ccccc5=NC4=O)[nH]c3=S)sc2c1	63*	1	2	2	5	8%
Cc1c(N)cc(N)cc1C(=O)O	-3	0	-1	-3	1	·
O=C(CSCC(=O)NN=Cc1ccccc1O)NN=Cc1ccccc1O	-4	·	0	·	·	·
CCOC(=O)C1CCCN(c2c(N3CCC(N4CCCCC4)CC3)c(=O)c2=O)C1 (centres undefined)	-2	11	-1	1	-1	·
COc1ccc2cc3cc(C(=O)NCCCN4CCOCC4)oc3nc2c1	58*	-3	0	0	3	9%
Fc1cccc(/C=N/Nc2ncnc3nc[nH]c23)c1	73*	-44	31	0	68*	1%
O=C(NNC(=O)c1ccccc1[N+](=O)[O-])c1ccccn1	·	-4	0	-1	-1	·
O=C1NC(=O)/C(=C\c2ccc(Br)o2)S1	66*	1	-1	-2	6	13%
COc1ccc2c(c1)CCc1sc(NC(=O)c3ccco3)nc1-2	68*	-7	2	2	-1	7%
COc1ccc(NC(=O)CCC(=O)OCC(=O)c2ccc(Oc3ccc([N+](=O)[O-])cc3)cc2)cc1	7	-4	0	3	1	·
O=C1c2c(O)ccc(O)c2C(=O)c2c(NCCNCCO)ccc(NCCNCCO)c21	52*	·	1	66*	62*	3%
Cc1ccc(-c2csc3ncnc(SCC(=O)O)c23)cc1	76*	4	0	6	0	9%
CC(C)c1ccc(-c2nnc(N)s2)cc1	0	-8	0	·	·	·
c1ccc(-c2csc3nnc(SCc4ccc5c(c4)OCO5)n23)cc1	58*	-4	5	3	9	7%
COc1ccc(NC(=O)N(C)C[C@H]2Oc3c(NS(=O)(=O)c4cccs4)cccc3C(=O)N([C@@H](C)CO)C[C@@H]2C)cc1	55*	·	0	0	1	3%
COc1cc(/C=C2\SC(=O)NC2=O)ccc1Oc1ccc([N+](=O)[O-])cc1[N+](=O)[O-]	77*	-4	1	-2	2	10%
COc1ccc(C(=O)c2sc(Nc3ccccc3F)nc2N)cc1	61*	-19	25	3	56*	8%

Screening results from PubChem BioAssay.
